From ChEMBL document CHEMBL1138555, “N-acylated and N,N'-diacylated imidazolidine-2-thione derivatives and N,N'-diacylated tetrahydropyrimidine-2(1H)-thione analogues: synthesis and antiproliferative activity” (Eur J Med Chem, 2009)

Experiments:
MT4 = experiment: Antiproliferative activity against human MT4 cells assessed as reduction of growth by MTT assay; type: functional, cell-based
How it was run: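 MT-4 lymphoblastoid T cells (ATCC) in RPMI 1640 with 10% FCS, penicillin/streptomycin, checked for mycoplasma. 1 × 10⁴ mock-infected cells per well with serial dilutions from a 100 mM DMSO stock. Incubated 4 days at 37 °C, viable cells counted by MTT. IC50 versus untreated controls by linear regression. Mean of three separate experiments.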

NCI-H23 = experiment: Growth inhibition of human NCI-H23 cells after 48 hrs by sulforhodamine B assay; type: functional; conditions: NCI-H23, 48 h
How it was run: (§1)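 NCI screen panel. Five 10-fold concentrations from 10^-4 to 10^-8 M. Exposure for the last 48 h of a 72 h incubation. Growth estimated by sulforhodamine B protein assay. GI50 is the concentration giving 50% growth inhibition. Where that level was not reached or was exceeded, the value is given as above or below the highest or lowest concentration tested.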

PC-3 = experiment: Growth inhibition of human PC3 cells after 48 hrs by sulforhodamine B assay; type: functional; conditions: PC-3, 48 h; how it was run: as §1
UACC-62 = experiment: Growth inhibition of human UACC62 cells after 48 hrs by sulforhodamine B assay; type: functional; conditions: UACC-62, 48 h
How it was run: (§2)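 NCI in vitro panel screen. Compounds tested at five 10-fold dilutions, 10^-4 to 10^-8 M. Cells in 96-well plates were exposed for the last 48 h of a 72 h incubation. Viability/growth was read by sulforhodamine B protein assay. GI50 is the concentration giving 50% growth inhibition. Values beyond the tested range are reported as greater or less than the maximum or minimum concentration.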

Malme-3M = experiment: Growth inhibition of human MALME-3M cells after 48 hrs by sulforhodamine B assay; type: functional; how it was run: as §1
HL-60(TB) = experiment: Growth inhibition of human HL-60(TB) cells after 48 hrs by sulforhodamine B assay; type: functional; conditions: HL-60, 48 h
How it was run: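 NCI 60-cell-line screen protocol: cells exposed to compound at five 10-fold dilutions from 10^-4 to 10^-8 M for the last 48 h of a 72 h incubation. Sulforhodamine B protein assay estimated viability/growth. GI50 (50% growth inhibition) derived; where not reached or exceeded, reported as greater or less than the highest or lowest concentration tested.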

OVCAR-8 = experiment: Growth inhibition of human OVCAR8 cells after 48 hrs by sulforhodamine B assay; type: functional; conditions: OVCAR-8, 48 h; how it was run: as §1
SK-OV-3 = experiment: Growth inhibition of human SKOV3 cells after 48 hrs by sulforhodamine B assay; type: functional; conditions: SK-OV-3, 48 h; how it was run: as §1
DU-145 = experiment: Growth inhibition of human DU145 cells after 48 hrs by sulforhodamine B assay; type: functional; conditions: DU-145, 48 h; how it was run: as §1
RXF 393 = experiment: Growth inhibition of human RXF393 cells after 48 hrs by sulforhodamine B assay; type: functional; conditions: RXF 393, 48 h; how it was run: as §1
UACC-257 = experiment: Growth inhibition of human UACC257 cells after 48 hrs by sulforhodamine B assay; type: functional; conditions: UACC-257, 48 h; how it was run: as §2
IGROV-1 = experiment: Growth inhibition of human IGROV1 cells after 48 hrs by sulforhodamine B assay; type: functional; conditions: IGROV-1, 48 h; how it was run: as §1
MOLT-4 = experiment: Growth inhibition of human MOLT4 cells after 48 hrs by sulforhodamine B assay; type: functional; conditions: MOLT-4, 48 h; how it was run: as §1
NCI-H460 = experiment: Growth inhibition of human NCI-H460 cells after 48 hrs by sulforhodamine B assay; type: functional; conditions: NCI-H460, 48 h; how it was run: as §1
OVCAR-4 = experiment: Growth inhibition of human OVCAR4 cells after 48 hrs by sulforhodamine B assay; type: functional; conditions: OVCAR-4, 48 h; how it was run: as §1
HT-29 = experiment: Growth inhibition of human HT-29 cells after 48 hrs by sulforhodamine B assay; type: functional; conditions: HT-29, 48 h; how it was run: as §1
NCI/ADR-RES = experiment: Growth inhibition of human NCI/ADR-RES cells after 48 hrs by sulforhodamine B assay; type: functional; how it was run: as §1
U-251 = experiment: Growth inhibition of human U251 cells after 48 hrs by sulforhodamine B assay; type: functional; conditions: U-251, 48 h; how it was run: as §2
SNB-19 = experiment: Growth inhibition of human SNB19 cells after 48 hrs by sulforhodamine B assay; type: functional; conditions: SNB-19, 48 h; how it was run: as §2
ACHN = experiment: Growth inhibition of human ACHN cells after 48 hrs by sulforhodamine B assay; type: functional; how it was run: as §1
SR = experiment: Growth inhibition of human SR cells after 48 hrs by sulforhodamine B assay; type: functional; how it was run: as §2
HCT-116 = experiment: Growth inhibition of human HCT116 cells after 48 hrs by sulforhodamine B assay; type: functional; conditions: HCT-116, 48 h; how it was run: as §1
BT-549 = experiment: Growth inhibition of human BT549 cells after 48 hrs by sulforhodamine B assay; type: functional; conditions: BT-549, 48 h; how it was run: as §1
COLO 205 = experiment: Growth inhibition of human COLO205 cells after 48 hrs by sulforhodamine B assay; type: functional; conditions: COLO 205, 48 h; how it was run: as §1
EKVX = experiment: Growth inhibition of human EKVX cells after 48 hrs by sulforhodamine B assay; type: functional; how it was run: as §1
LOX IMVI = experiment: Growth inhibition of human LOXIMVI cells after 48 hrs by sulforhodamine B assay; type: functional; how it was run: as §1
HOP-92 = experiment: Growth inhibition of human HOP92 cells after 48 hrs by sulforhodamine B assay; type: functional; conditions: HOP-92, 48 h; how it was run: as §1
MDA-MB-435 = experiment: Growth inhibition of human MDA-MB-435 cells after 48 hrs by sulforhodamine B assay; type: functional; conditions: MDA-MB-435, 48 h; how it was run: as §1
TK-10 = experiment: Growth inhibition of human TK10 cells after 48 hrs by sulforhodamine B assay; type: functional; conditions: TK-10, 48 h; how it was run: as §2
NCI-H322M = experiment: Growth inhibition of human NCI-H322M cells after 48 hrs by sulforhodamine B assay; type: functional; how it was run: as §1
KM12 = experiment: Growth inhibition of human KM12 cells after 48 hrs by sulforhodamine B assay; type: functional; conditions: KM12, 48 h; how it was run: as §1
UO-31 = experiment: Growth inhibition of human UO31 cells after 48 hrs by sulforhodamine B assay; type: functional; conditions: UO-31, 48 h; how it was run: as §2
A549 = experiment: Growth inhibition of human A549 cells after 48 hrs by sulforhodamine B assay; type: functional; conditions: A549, 48 h; how it was run: as §1
OVCAR-3 = experiment: Growth inhibition of human OVCAR-3 cells after 48 hrs by sulforhodamine B assay; type: functional; conditions: OVCAR-3, 48 h; how it was run: as §1
SF-295 = experiment: Growth inhibition of human SF295 cells after 48 hrs by sulforhodamine B assay; type: functional; conditions: SF-295, 48 h; how it was run: as §1
786-0 = experiment: Growth inhibition of human 786-0 cells after 48 hrs by sulforhodamine B assay; type: functional; conditions: 786-0, 48 h; how it was run: as §1
[1] = Growth inhibition of human […] cells after 48 hrs by sulforhodamine B assay; type: functional; how it was run: as §1
SK-MEL-28 = experiment: Growth inhibition of human SK-MEL-28 cells after 48 hrs by sulforhodamine B assay; type: functional; conditions: SK-MEL-28, 48 h; how it was run: as §1
SN12C = experiment: Growth inhibition of human SN12C cells after 48 hrs by sulforhodamine B assay; type: functional; how it was run: as §2
SK-MEL-5 = experiment: Growth inhibition of human SK-MEL-5 cells after 48 hrs by sulforhodamine B assay; type: functional; conditions: SK-MEL-5, 48 h; how it was run: as §1
HOP-62 = experiment: Growth inhibition of human HOP62 cells after 48 hrs by sulforhodamine B assay; type: functional; conditions: HOP-62, 48 h; how it was run: as §1
MDA-MB-231 = experiment: Growth inhibition of human MDA-MB-231 cells after 48 hrs by sulforhodamine B assay; type: functional; conditions: MDA-MB-231, 48 h; how it was run: as §1
HCT-15 = experiment: Growth inhibition of human HCT15 cells after 48 hrs by sulforhodamine B assay; type: functional; conditions: HCT-15, 48 h; how it was run: as §1
M14 = experiment: Growth inhibition of human M14 cells after 48 hrs by sulforhodamine B assay; type: functional; conditions: M14, 48 h; how it was run: as §1
K562 = experiment: Growth inhibition of human K562 cells after 48 hrs by sulforhodamine B assay; type: functional; conditions: K562, 48 h; how it was run: as §1
SK-MEL-2 = experiment: Growth inhibition of human SK-MEL-2 cells after 48 hrs by sulforhodamine B assay; type: functional; conditions: SK-MEL-2, 48 h; how it was run: as §1
CAKI-1 = experiment: Growth inhibition of human Caki1 cells after 48 hrs by sulforhodamine B assay; type: functional; conditions: CAKI-1, 48 h; how it was run: as §1
SNB-75 = experiment: Growth inhibition of human SNB75 cells after 48 hrs by sulforhodamine B assay; type: functional; conditions: SNB-75, 48 h; how it was run: as §2
SW-620 = experiment: Growth inhibition of human SW620 cells after 48 hrs by sulforhodamine B assay; type: functional; conditions: SW-620, 48 h; how it was run: as §2

In the case of `O=C(c1cccc([N+](=O)[O-])c1)N1CCN(C(=O)c2cccc([N+](=O)[O-])c2)C1=S`, the IC50 (MT4) is reported as > 100 µM.

For `O=CN1CCN(C(=O)c2ccccc2)C1=S`, the IC50 (MT4) was 12 µM.

Work on `O=C(c1ccccc1)N1CCN(C(=O)c2ccccc2)C1=S` yielded an IC50 (MT4) of 94 µM.

In the case of `O=C(c1cccs1)N1CCCN(C(=O)c2cccs2)C1=S`, the IC50 (MT4) is reported as > 100 µM.

With `CC(=O)N1CCN(C=O)C1=S` the IC50 (MT4) was > 100 µM.

For `Cc1ccccc1C(=O)N1CCN(C(=O)c2ccccc2C)C1=S`, the IC50 (MT4) was > 100 µM.

In the case of `O=C(C(=CN1CCN(C(=O)c2ccco2)C1=S)C(=O)c1ccccc1)c1ccccc1`, the GI50 (NCI-H23) is reported as 7 µM, the GI50 (PC-3) is reported as 23.6 µM and the GI50 (UACC-62) is reported as 6.9 µM. For the same compound, the GI50 (Malme-3M) was 3.1 µM, the IC50 (MT4) was 7 µM and the GI50 (HL-60(TB)) was 9.9 µM. It also gave a GI50 (OVCAR-8) of 16.2 µM, a GI50 (SK-OV-3) of 41.8 µM and a GI50 (DU-145) of 12.4 µM. It also gave a GI50 (RXF 393) of 5.8 µM, a GI50 (UACC-257) of 11.7 µM and a GI50 (IGROV-1) of 5.6 µM. For the same compound, the GI50 (MOLT-4) was 15.2 µM, the GI50 (NCI-H460) was 2.4 µM and the GI50 (OVCAR-4) was 16.1 µM. The GI50 (HT-29) was 16.9 µM, the GI50 (NCI/ADR-RES) was 9.2 µM and the GI50 (U-251) was 2.7 µM. The GI50 (SNB-19) was 29.2 µM, the GI50 (ACHN) was 5.8 µM and the GI50 (SR) was 1.3 µM. For the same compound, the GI50 (HCT-116) was 7.9 µM, the GI50 (BT-549) was 10 µM and the GI50 (COLO 205) was 20 µM. The GI50 (EKVX) was 8.1 µM, the GI50 (LOX IMVI) was 1.2 µM and the GI50 (HOP-92) was 27 µM. The GI50 (MDA-MB-435) was 7.2 µM, the GI50 (TK-10) was 6.9 µM and the GI50 (NCI-H322M) was 2.2 µM. It also gave a GI50 (KM12) of 2.3 µM, a GI50 (UO-31) of 8.7 µM and a GI50 (A549) of 11.3 µM. For the same compound, the GI50 (OVCAR-3) was 7.3 µM, the GI50 (SF-295) was 11.1 µM and the GI50 (786-0) was 8.2 µM. It also gave a GI50 [1] of 8.4 µM, a GI50 (SK-MEL-28) of 17.8 µM and a GI50 (SN12C) of 6.1 µM. The GI50 (SK-MEL-5) was 10.9 µM, the GI50 (HOP-62) was 15.9 µM and the GI50 (MDA-MB-231) was 7.4 µM. The GI50 (HCT-15) was 2.6 µM, the GI50 (M14) was 7 µM and the GI50 (K562) was 3.2 µM. The GI50 (SK-MEL-2) was 12.1 µM, the GI50 (CAKI-1) was 7 µM and the GI50 (SNB-75) was 27.4 µM. The GI50 (SW-620) was 8.7 µM.

For `O=C(c1ccc(Cl)c(Cl)c1)N1CCCN(C(=O)c2ccc(Cl)c(Cl)c2)C1=S`, the IC50 (MT4) was 72 µM.
